# In the library only some 4.9% were active in any assay of this set; here they are far more common.
# NF-kB neuron act: NF-kB expression increase, human neuronal cells. fold change at 12.5 µM. AID 1239. 190,000 compounds, 1.6% hits. NF-kB reporter expression; stronger effect = higher value; in the data active = fold change above about 3.3
# APP 5'UTR act: activates APP 5'UTR luciferase reporter | activation, % at 2 µM | AID 1276 | SH-SY5Y APP 5'UTR luciferase reporter, luminescence; zero percent = DMSO vehicle wells | 190,000 compounds, 1% hits;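 active = activation above a set limit, based on mean plus 3 SD of controls, cut at about 140% in these data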
# STAT3 inh: inhibitors of IL-6 induced STAT3 signaling | U3A cells, IL-6 STAT3-luciferase reporter, luminescence; host cell line lacks STAT1 | inhibition, % at 5.5 µM | 190,000 compounds, 0.89% hits | AID 862;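 active = inhibition above the mean inhibition across all screened compounds plus 3 SD, cut at about 44% in these data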;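 also: 0% = DMSO only wells and 100% = 100 µM nifuroxazide control wells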
# STAT1 blocker: STAT1 signaling inhibition | NIH 3T3 STAT1-luciferase reporter, IFN-gamma, luminescence | inhibition, % at 5.5 µM | 200,000 compounds, 0.35% hits | AID 920;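 active = inhibition above a set limit, the mean inhibition across all tested compounds plus 3 SD, cut at about 34% in these data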;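 also: 0% = IFN-gamma with DMSO and 100% = IFN-gamma with 300 µM nifuroxazide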
# STAT1 act: STAT1 signaling activation; NIH 3T3 STAT1-luciferase reporter, IFN-gamma, luminescence; 100% = IFN-gamma alone, no compound; activation (% of control), % at 5.5 µM; 200,000 compounds, 2.6% hits;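 active = activation above the screen-wide mean activation plus 3 SD, cut at about 130% in these data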;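 also: raw ratio to IFN-gamma control signal so 100% means no change and 0% no light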
# STAT3 activator: activators of IL-6 induced STAT3 signaling; U3A cells, IL-6 STAT3-luciferase reporter, luminescence; 100% = signal with IL-6 EC80 alone; activation (% of control), % at 5.6 µM; 190,000 compounds, 0.91% hits;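 active = activation above the screen-wide mean of compound activation plus 3 SD, cut at about 130% in these data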;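 also: 0% = background luminescence of wells with medium and substrate only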
#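 system = STAT3-luciferase reporter U3A cells | reagent = IL-6 stimulus at 33 ng/mL final | timing = 1 h compound pre-exposure, 6 h IL-6 stimulation, 37 °C | measured by = luminescence | evaluation = % activation versus median of IL-6-stimulated wells | control set = IL-6-only wells as 100% reference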
# An asterisk follows results filed as active; . = not tested or not shown.
SMILES,NF-kB neuron act,APP 5'UTR act,STAT3 inh,STAT1 blocker,STAT1 act,STAT3 activator
CSc1nc2ccc(S(=O)(=O)N3CCCCC3)cc2s1,1.02,-5.5,4.5,9.8,90.9,102.1
COCn1c(-c2ccc(OC)c(OC)c2)nc2ccccc21,1.75,72.6,12.0,-35.3,132.4*,91.8
COc1ccc(C(=O)NCC(=O)OCC(=O)NCc2cccs2)cc1,1,18.6,-1.3,-6.5,106.0,105.4
Nc1ccc(OCc2ccccc2)cc1,1.72,14.9,2.8,-17.4,115.8,105.0
O=c1c2ccccc2nnn1COc1cccc(Cl)c1,1.38,18.5,9.7,-34.7,130.6*,97.4
COc1ccc(OC(=O)c2cccc([N+](=O)[O-])c2)c(C(=O)/C=C/c2cccs2)c1,3.44*,-10.7,9.9,-1.9,101.8,97.3
CC(=O)c1c(C)[nH]c(C(=O)NCCc2ccccc2)c1C,3.44*,131.4,9.9,-53.7,149.2*,96.0
COc1cc(/C=N/NS(=O)(=O)c2ccc(C)cc2)ccc1OCc1cccc(C(=O)O)c1,2.29,-31.4,47.1*,72.1*,32.5,61.0
Cc1ccc(/C(=N/Nc2nc3ccccc3s2)C2=C(O)c3ccccc3C2=O)cc1,1.37,-4.7,0.3,1.5,98.3,106.5
COc1ccc(-n2c(C)cc(C(=O)CN3C(=O)c4ccccc4C3=O)c2C)cc1,1.14,-4.9,-10.3,-37.4,134.2*,107.4
CCC(CO)[n+]1c(C)cc(/C=C2\Sc3ccccc3N2Cc2ccccc2)cc1C (stereo not drawn),1.23,12.0,29.2,26.7,75.8,73.2
COC(=O)C1C(=O)c2c([nH]c(C(=O)OC3CCCC3C)c2C)CC1C (stereo not drawn),3.01,156.6*,-23.8,-39.6,138.1*,119.6
CN=c1scc(-c2ccc(F)cc2)n1/N=C/c1ccc(O)c(O)c1,0.96,-37.4,-3.5,47.3*,55.3,103.9
COc1ccc2c(c1)nc(SCC(O)c1ccccc1)n2C (stereo not drawn),1.17,-1.9,21.1,-14.4,111.4,83.9
CCC(=O)Oc1ccc(C(=O)Nc2ccc([N+](=O)[O-])cc2)cc1,1.2,44.3,-0.1,-38.5,133.9*,107.0
CN1CCN(c2ccc(-c3ccc4ccccc4n3)cc2)CC1,0.34,-51.0,112.1*,95.3*,11.3,8.9
O=C(Nc1nnc(-c2ccccc2Cl)o1)c1ccco1,1.23,20.4,11.5,1.1,99.0,92.7
Cc1cc(C(=O)Nc2ccc3c(c2)OCCO3)co1,4.7*,138.1*,7.9,-22.4,120.4,101.7
c1ccc2c(CSc3ncnc4nc[nH]c34)cccc2c1,1.04,0.7,15.3,11.8,89.1,93.7
COc1ccc(Cc2nnc(NC(=O)C(C)(C)C)s2)cc1,1.16,4.7,2.1,-13.2,110.6,102.1
O=C(c1cc(COc2c(F)cccc2F)on1)N1CCc2ccccc2C1,1.24,9.6,13.5,-1.6,99.8,90.4
C#Cc1ccc([C@@H]2C=C(C(=O)OCC=C)O[C@H](OCc3ccc(CO)cc3)C2)cc1,1.05,26.9,.,0.3,101.2,.
Cc1ccc(-c2cc(N)n(Cc3ccc(Cl)cc3)n2)cc1,1.15,0.4,45.5*,11.8,89.5,66.8
COc1ccc(OC)c(/C=C2\SC(=S)N(Cc3cccnc3)C2=O)c1,3.85*,-13.4,8.1,-0.4,100.3,94.9
Cn1c(NNC(=O)c2cccc3ccccc23)cc(=O)n(C)c1=O,0.96,-3.0,.,-1.6,100.2,.
SMILES,NF-kB neuron act,APP 5'UTR act,STAT3 inh,STAT1 blocker,STAT1 act,STAT3 activator
Cc1ccccc1NC(=O)COC(=O)Cc1ccsc1,1.05,29.3,9.1,4.5,95.7,97.0
Cc1cccc(-n2c(SCc3ccc([N+](=O)[O-])cc3)nnc2-c2c[nH]c3ccccc23)c1,1.28,13.9,15.0,2.9,96.5,92.5
COc1ccc(C(=S)Nc2ccc(N(C)C)cc2)cc1,5.42*,170.3*,11.2,-30.0,127.6,95.3
Cc1ccc(-n2c(=O)[nH]c3ncccc3c2=O)cc1,1.07,8.3,4.1,-3.9,102.3,101.0
CCN1C(=O)/C(=C\C=C2/C=CC=CN2CC)SC1=S,2.22,47.6,-18.5,-38.2,133.6*,118.0
c1ccc(C[n+]2cccc3c4ccccc4ccc32)cc1,1.13,-1.6,59.9*,21.3,80.8,56.5
Cc1ccc(OCC(=O)Nc2ccc(F)cc2)c([N+](=O)[O-])n1,1.16,68.3,3.6,-46.2,142.2*,99.0
CCOC(=O)/C=C/C(=O)N1CCc2ccccc21,1.15,-2.0,-1.3,3.1,97.2,111.2
CC1(C)COC(c2coc3ccccc3c2=O)OC1,1.79,20.1,-10.2,-30.3,127.1,110.8
Cc1cc(SCn2nnc3ccccc3c2=O)nc2ccccc12,1.85,-1.7,-1.1,-5.7,105.1,101.7
COc1ccc(/C=C(\C#N)C(=O)OCC(=O)NC2CC2)cc1,1.09,13.3,15.6,0.5,98.2,92.1
CCC(=O)Nc1ccc(OCc2nc3ccccc3s2)cc1,4.16*,215.9*,-37.9,-36.0,134.5*,131.6
N#Cc1c(NCCO)nc(NCc2ccccc2)c2c1CCN(Cc1ccccc1)C2,5.81*,-6.2,0.2,2.7,97.5,104.3
CC(Cc1ccccc1)C(=O)N(C)Cc1cccnc1 (stereo not drawn),1.11,-3.6,-1.5,-0.7,100.7,98.8
O=[N+]([O-])CC(=Nc1ccc(Cl)cc1)N/N=C\c1oc(O)c2ccccc12,1.21,-4.5,-36.6,-4.8,104.4,135.6*
Cc1ccc(NC(=O)c2ccc(N3C(=O)C4CC=C(Cl)CC4C3=O)cc2)cc1 (stereo not drawn),0.96,.,21.8,1.4,98.7,86.6
CCSc1nnc2c(n1)[nH]c1c(C)cccc12,1.62,31.2,9.9,-42.9,139.0*,94.7
CCOC(=O)NC(=O)CSc1nc(C)cc(C)c1C#N,3.41*,113.2,27.7,-26.4,122.5,80.2
COc1cc(C(=O)NC(=S)Nc2ccc3c(c2)C(=O)N(C)C3=O)cc(OC)c1OC,1.07,-7.3,3.7,-1.9,101.6,99.2
CCc1ccc(CNc2ccc3c(c2)ncn3C)cc1,2.37,102.4,-5.0,-52.9,148.1*,110.8
CCc1ccc(NC(=O)c2cc(-c3ccco3)on2)cc1,2.64,-6.2,6.8,-32.1,129.7*,93.7
CC1=C(C(=O)c2ccccc2)C(c2ccc(OC(F)F)cc2)NC(=S)N1 (stereo not drawn),0.64,9.4,8.9,-7.0,105.0,94.4
CCOC(=O)c1ccc(NC(=O)N2CCN(Cc3ccccc3)CC2)cc1,0.83,14.9,-28.2,-9.8,108.0,133.1*
O=[N+]([O-])c1ccc(CSc2nc3ccccc3[nH]2)cc1,2.28,80.6,-2.7,-45.0,141.0*,98.0
COC(=O)c1cc(-c2c(C)nn(-c3ccccc3)c2C)n[nH]1,5.94*,2.2,10.3,12.0,95.3,94.5

# Bioassay records (PubChem)
